In ChEMBL document CHEMBL1123568 (J Med Chem, 1987):
Values after ≈ are worked out from the molar mass of the structure shown.

Legend:
Assay type in all cases: functional
[1] = test system: Streptococcus equinus; assay: Antimicrobial activity against the streptococcus bovis A 5169 by 2-fold agar dilution method using brain-heart infusion agar.
[2] = test system: Acinetobacter; assay: Antimicrobial activity against the acinetobacter sp. CMX 669 by 2-fold agar dilution method using brain-heart infusion agar.
[3] = test system: Staphylococcus aureus; assay: Antimicrobial activity against the Staphylococcus aureus 45 by 2-fold agar dilution method using brain-heart infusion agar.
Outline: (§1)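 Read-out is the MIC, found by twofold agar dilution in brain-heart infusion agar. Strains were Escherichia coli H560, Staphylococcus aureus 45 and Staphylococcus aureus ATCC 6538 P.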

[4] = test system: Micrococcus luteus; assay: Antimicrobial activity against the micrococcus luteus 9341 by 2-fold agar dilution method using brain-heart infusion agar.
[5] = test system: Escherichia coli; assay: Antimicrobial activity against the Escherichia coli JUHL by 2-fold agar dilution method using brain-heart infusion agar.
[6] = test system: Staphylococcus aureus; assay: Antimicrobial activity against the Staphylococcus aureus ATCC 6538 P by 2-fold agar dilution method using brain-heart infusion agar.; settings: ATCC 6538, Brain; outline: as §1
[7] = test system: Streptococcus agalactiae; assay: Antimicrobial activity against the streptococcus agalactiae CMX 508 by 2-fold agar dilution method using brain-heart infusion agar.
[8] = test system: Streptococcus pyogenes; assay: Antimicrobial activity against the streptococcus pyogenes EES 61 by 2-fold agar dilution method using brain-heart infusion agar.
[9] = test system: Streptococcus pyogenes; assay: Antimicrobial activity against the streptococcus pyogenes 2548 by 2-fold agar dilution method using brain-heart infusion agar.
[10] = test system: Enterococcus faecium; assay: Antimicrobial activity against the faecium ATCC 8043 by 2-fold agar dilution method using brain-heart infusion agar.; settings: ATCC 8043, Brain
[11] = test system: Klebsiella pneumoniae; assay: Antimicrobial activity against the klebsiella pneumoniae 8045 by 2-fold agar dilution method using brain-heart infusion agar.
[12] = test system: Pseudomonas aeruginosa; assay: Antimicrobial activity against the Pseudomonas aeruginosa K 799/WT by 2-fold agar dilution method using brain-heart infusion agar.
[13] = test system: Klebsiella aerogenes; assay: Antimicrobial activity against the enterobacter aerogenes ATCC 13048 by 2-fold agar dilution method using brain-heart infusion agar.; settings: ATCC 13048, Brain
[14] = test system: Pseudomonas aeruginosa; assay: Antimicrobial activity against the Pseudomonas aeruginosa K 799/61 by 2-fold agar dilution method using brain-heart infusion agar.
[15] = test system: Staphylococcus epidermidis; assay: Antimicrobial activity against the Staphylococcus epidermis 3519 by 2-fold agar dilution method using brain-heart infusion agar.
[16] = test system: Escherichia coli; assay: Antimicrobial activity against the Escherichia coli H560 by 2-fold agar dilution method using brain-heart infusion agar.; outline: as §1

Row | SMILES | MIC [1] [µg/mL] | MIC [2] [µg/mL] | MIC [3] [µg/mL] | MIC [4] [µg/mL] | MIC [5] [µg/mL] | MIC [6] [µg/mL] | MIC [7] [µg/mL] | MIC [8] [µg/mL] | MIC [9] [µg/mL] | MIC [10] [µg/mL] | MIC [11] [µg/mL] | MIC [12] [µg/mL] | MIC [13] [µg/mL] | MIC [14] [µg/mL] | MIC [15] [µg/mL] | MIC [16] [µg/mL]
1 | C[C@@H]1COc2c(N3CCN(C)CC3)c(F)cc3c(=O)c(C(=O)O)cn1c23 [DEXTROFLOXACINE] | > 9.75 | 9.75 (≈ 27 µM) | 9.75 (≈ 27 µM) | > 9.75 | 1.21 (≈ 3.35 µM) | 4.8 (≈ 13.3 µM) | > 9.75 | > 9.75 | > 9.75 | > 9.75 | 1.21 (≈ 3.35 µM) | 9.75 (≈ 27 µM) | 9.75 (≈ 27 µM) | 1.21 (≈ 3.35 µM) | 4.8 (≈ 13.3 µM) | 9.75 (≈ 27 µM)
2 | C[C@H]1COc2c(N3CCN(C)CC3)c(F)cc3c(=O)c(C(=O)O)cn1c23.C[C@H]1COc2c(N3CCN(C)CC3)c(F)cc3c(=O)c(C(=O)O)cn1c23.O [LEVOFLOXACIN] | 1.21 | 0.3 | 0.3 | 1.21 | 0.07 | 0.15 | 1.21 | 0.46 | 0.26 | 0.46 | < 0.04 | < 0.04 | 0.07 | 0.07 | 0.3 | 0.04
3 | CC1COc2c(N3CCN(C)CC3)c(F)cc3c(=O)c(C(=O)O)cn1c23 (stereo not drawn) [OFLOXACIN] | 1.56 (≈ 4.32 µM) | 0.39 (≈ 1.08 µM) | 0.39 (≈ 1.08 µM) | 3.1 (≈ 8.58 µM) | 0.05 (≈ 0.138 µM) | 0.2 (≈ 0.553 µM) | 1.56 (≈ 4.32 µM) | 0.78 (≈ 2.16 µM) | 0.39 (≈ 1.08 µM) | 0.78 (≈ 2.16 µM) | 0.05 (≈ 0.138 µM) | 0.39 (≈ 1.08 µM) | 0.2 (≈ 0.553 µM) | 0.1 (≈ 0.277 µM) | 0.39 (≈ 1.08 µM) | 0.1 (≈ 0.277 µM)
